Data: ChEMBL document CHEMBL1135434, “An algorithm-directed two-component library synthesized via solid-phase methodology yielding potent and orally bioavailable p38 MAP kinase inhibitors” (J Med Chem, 2002)

Legend:
[1] = PK study was carried to determine the relative absorption ranking in rat.; type: ADME, organism-based; conditions: plasma, read-out: Cp max
Rattus norvegicus [2] = species on record: Rattus norvegicus; assay: PK study was carried to determine AUC (area under curve) value in rat; type: ADME, organism-based; set-up: concentration or dose not given beside the values; conditions: in vivo
Procedure, shortened: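 Three rats dosed at 1 mg/kg, either orally as a methylcellulose suspension or iv as a solution in N-methylpyrrolidone. Blood sampled at intervals over 24 h and assayed for compound. Results averaged, n = 3.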

MAP kinase p38 = MAP kinase p38 (Mus musculus, UniProt P47811+O08911+Q9WUI1+Q9Z1B7); assay: Inhibition of murine Mitogen-activated protein kinase p38; type: protein assay
Procedure, shortened: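 Mouse p38 enzyme, 40 ng/well, run for 1 h at room temperature. ATF-2 (50 µg/mL) coated on plates as substrate. Buffer: 25 mM Hepes pH 7.7, 25 mM MgCl2, 2 mM DTT, 1 mM sodium orthovanadate, 100 µM ATP. Phospho-ATF-2 detected with a rabbit phospho-specific antibody, then a europium-labelled anti-rabbit secondary, read by DELFIA fluorescence. Mean ± SEM, n = 3.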

[3] = target: T1, Tumor necrosis factor (Mus musculus) (UniProt P06804); assay: Effective dose against LPS-stimulated Tumor necrosis factor, alpha release in mice dosed orally, 30 min prior to LPS challenge (0.1 mg/kg, ip); type: functional, organism-based
T1 sequence (whole entry): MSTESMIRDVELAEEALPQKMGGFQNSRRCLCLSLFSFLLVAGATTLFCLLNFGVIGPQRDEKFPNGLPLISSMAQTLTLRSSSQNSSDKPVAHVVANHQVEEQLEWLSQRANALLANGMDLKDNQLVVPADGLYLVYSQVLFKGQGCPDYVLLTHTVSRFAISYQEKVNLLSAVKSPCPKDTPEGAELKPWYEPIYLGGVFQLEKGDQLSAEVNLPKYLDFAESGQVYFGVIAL
Procedure, shortened: (§1)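 Balb/c mice dosed orally 30 min before ip LPS (0.1 mg/kg). Serum TNFα measured 90 min after LPS. Means, n = 3.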

[4] = target: T1, Tumor necrosis factor (Mus musculus); assay: Effective dose against LPS-stimulated Tumor necrosis factor, alpha release in mice dosed orally, 30 min prior to LPS challenge (0.1 mg/kg, ip); value ranges from 3-10; type: functional, organism-based; procedure, shortened: as §1
Rattus norvegicus [5] = assay: Effective dose for suppressing paw swelling in an in vivo SCW (streptococcal cell wall) induced arthritis model in Lewis rat; value ranges from 10-30; type: functional

| Compound | Cmax [1] [ng/mL] | AUC (Rattus norvegicus [2]) [ng·h/mL] | IC50 (MAP kinase p38) [nM] | ED50 [3] [mg/kg] | ED50 [4] [mg/kg] | ED50 (Rattus norvegicus [5]) [mg/kg] |
| --- | --- | --- | --- | --- | --- | --- |
| C[C@]1(C(=O)N2CCOCC2)CO[C@H](c2nc(-c3ccc(F)cc3)c(-c3ccncc3)[nH]2)OC1 [listing 1 of 2 here] | 60 | 247 | – | – | – | – |
| CN(C)C(=O)[C@]1(C)CO[C@@H](c2nc(-c3ccc(F)cc3)c(-c3ccnc(NCc4ccccn4)n3)[nH]2)OC1 | 110 | 529 | 4 | 8 | – | – |
| COCCCNc1nccc(-c2[nH]c([C@H]3OC[C@@](C)(C(=O)NCCOC)CO3)nc2-c2ccc(F)cc2)n1 | 89 | 138 | 127 | 5 | – | – |
| CC(C)NC(=O)[C@]1(C)CO[C@@H](c2nc(-c3ccc(F)cc3)c(-c3ccnc(NCC4CC4)n3)[nH]2)OC1 | 141 | 412 | 12 | 0.7 | – | – |
| C[C@]1(C(=O)NC2CC2)CO[C@H](c2nc(-c3ccc(F)cc3)c(-c3ccnc(NCC4CC4)n3)[nH]2)OC1 | 91 | 288 | 5 | 5 | – | – |
| CN(C)C(=O)[C@]1(C)CO[C@@H](c2nc(-c3ccc(F)cc3)c(-c3ccnc(NCC4CC4)n3)[nH]2)OC1 | 29 | 276 | 6 | 9 | – | – |
| CCCNC(=O)[C@]1(C)CO[C@@H](c2nc(-c3ccc(F)cc3)c(-c3ccnc(NCCCOC)n3)[nH]2)OC1 | 270 | 738 | 6 | 6 | – | – |
| C[C@]1(C(=O)N2CCOCC2)CO[C@H](c2nc(-c3ccc(F)cc3)c(-c3ccncc3)[nH]2)OC1 [listing 2 of 2 here] | – | – | – | – | 10 | – |
| CS(=O)(=O)O.C[C@]1(C(=O)N2CCOCC2)CO[C@H](c2nc(-c3ccc(F)cc3)c(-c3ccncc3)[nH]2)OC1 | 277 | 628 | 110 | – | – | – |
| C=CCNc1nccc(-c2[nH]c([C@H]3OC[C@@](C)(C(=O)NCCOC)CO3)nc2-c2ccc(F)cc2)n1 | 95 | 169 | 62 | 0.2 | – | – |
| CCCNC(=O)[C@]1(C)CO[C@@H](c2nc(-c3ccc(F)cc3)c(-c3ccnc(NCc4ccco4)n3)[nH]2)OC1 | 39 | 257 | 6 | – | – | – |
| CN1CCN(C(=O)[C@]2(C)CO[C@@H](c3nc(-c4ccc(F)cc4)c(-c4ccnc(NCC5CC5)n4)[nH]3)OC2)CC1 | 221 | 541 | 4 | 10 | – | 30 |
| COCCNc1nccc(-c2[nH]c([C@H]3OC[C@@](C)(C(=O)NCC4CC4)CO3)nc2-c2ccc(F)cc2)n1 | 62 | 121 | 47 | 3 | – | – |
